ChEMBL document CHEMBL1145930, “Synthesis and evaluation of nitroheterocyclic carbamate prodrugs for use with nitroreductase-mediated gene-directed enzyme prodrug therapy” (J Med Chem, 2003)
Values after ≈ are worked out from the molar mass of the structure shown.

Experiments:
V79 [1] = assay: Ratio between V79 and V79-NTRpuro was determined; type: functional, Cricetulus griseus
Summary of the method: (§1)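 Parental and stably NTR-transfected cells were tested in parallel by aerobic SRB growth inhibition (18 h exposure, readout 4–5 days later). The ratio is IC50(NTR-ve)/IC50(NTR+ve), calculated within each experiment. Selection drug was kept during passage but omitted during experiments: puromycin 15 µM for V79, 5 µM for EMT6; G418 300 µg/mL for SKOV3/WiDr.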

EMT6 [2] = assay: Inhibitory activity against EMT6 murine cell line; type: functional, cell-based; details: Mus musculus
Summary of the method: (§2)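 Aerobic growth inhibition of log-phase cells (parental NTR-negative lines). Cultures seeded 24 h before an 18 h drug exposure; cell density read 4–5 days later by sulforhodamine B staining. IC50 is the concentration giving 50% growth inhibition versus same-plate controls. Mean ± SEM of up to five independent experiments.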

EMT6 [3] = assay: Ratio between EMT6 and EMT6-NTRpuro was determined; type: functional, Mus musculus; summary of the method: as §1
SK-OV-3 [4] = assay: Inhibitory activity was determined against SKOV3 cell line in human; type: functional, cell-based; summary of the method: as §2
SK-OV-3 [5] = assay: Ratio between SKOV3 and SKOV3-NTR neo was determined; type: functional, Homo sapiens; summary of the method: as §1
WiDr [6] = assay: Inhibitory activity was determined against WiDr cell line in human; type: functional, cell-based; summary of the method: as §2
V79 [7] = assay: Inhibitory activity was determined against V79 cell line in chinese hamster; type: functional, cell-based; details: Cricetulus griseus; summary of the method: as §2
WiDr [8] = assay: Ratio between WiDr and WiDr-NTRneo was determined; type: functional, Homo sapiens; summary of the method: as §1
[9] = Solubility in alpha-MEM culture medium; type: physicochemical
Summary of the method: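 Solubility measured in α-MEM culture medium with 5% fetal calf serum, by HPLC analysis of the supernatant of a saturated solution.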

Mus musculus = assay: In vivo maximum tolerance dose in C3H mice by ip administration; type: functional
Summary of the method: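 Male C3H mice (ca. 25 g), groups of six, given single ip doses in 10^(1/8)-fold increments. Vehicle DMSO at 1 μL/g for most compounds; CB1954 given in 10% DMA/40% PEG400/50% water at 10 μL/g. Animals observed daily for 60 days; any losing >15% body weight or becoming moribund were terminated.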

EMT6 [10] = assay: Inhibitory activity against EMT6 (mouse mammary carcinoma) murine cell line; type: functional, cell-based; summary of the method: as §2
SK-OV-3 [11] = assay: Inhibitory activity against SKOV3 (human ovarian carcinoma) cell line in human; type: functional, cell-based; summary of the method: as §2

SMILES	Ratio (V79 [1])	IC50 (EMT6 [2]) [µM]	Ratio (EMT6 [3])	IC50 (SK-OV-3 [4]) [µM]	Ratio (SK-OV-3 [5])	IC50 (WiDr [6]) [µM]	IC50 (V79 [7]) [µM]	Ratio (WiDr [8])	solubility [9] [µM]	MTD (Mus musculus) [µM]	IC50 (EMT6 [10]) [µM]	IC50 (SK-OV-3 [11]) [µM]
CCOC(=O)c1cc(COC(=O)Nc2cc3c(c4ccccc24)C(C(=O)c2cc4cc(OC)c(OC)c(OC)c4[nH]2)CN3CCl)c([N+](=O)[O-])n1C (centres undefined)	2	28	12	97	9.6	94	24	13				
COc1cc2cc(C(=O)C3CN(CCl)c4cc(NC(=O)OCc5ccn(C)c5[N+](=O)[O-])c5ccccc5c43)[nH]c2c(OC)c1OC (centres undefined)	1.5	64	1.3	116	0.5	219	62	1.8	18 (≈ 11.7 µg/mL)			
COc1cc2cc(C(=O)C3CN(CCl)c4cc(NC(=O)OCc5cnc([N+](=O)[O-])n5C)c5ccccc5c43)[nH]c2c(OC)c1OC (centres undefined)	14.7	19.6	62	75	21	75	24	40	17 (≈ 11 µg/mL)	>1000		
COc1cc2cc(C(=O)C3CN(CCl)c4cc(NC(=O)OCc5ccc([N+](=O)[O-])n5C)c5ccccc5c43)[nH]c2c(OC)c1OC (centres undefined)	1	49	1.2	265	1.3	182	53	2.5	9 (≈ 5.83 µg/mL)			
COc1cc2cc(C(=O)C3CN(CCl)c4cc(NC(=O)OCc5ncc([N+](=O)[O-])n5CCO)c5ccccc5c43)[nH]c2c(OC)c1OC (centres undefined)	1.2	129	11	378	26	427	94	12.4	20 (≈ 13.6 µg/mL)			
NC(=O)c1cc(N(CCBr)CCBr)c([N+](=O)[O-])cc1[N+](=O)[O-]	302	54	1380	58	211			174	40 (≈ 17.6 µg/mL)			
COc1cc2cc(C(=O)C3CN(CCl)c4cc(NC(=O)OCc5cnn(C)c5[N+](=O)[O-])c5ccccc5c43)[nH]c2c(OC)c1OC (centres undefined)	37	39	87	0.032	30.3	0.0113	41	13.5	8 (≈ 5.19 µg/mL)			
COc1cc2cc(C(=O)C3CN(CCl)c4cc(NC(=O)OCc5ccc([N+](=O)[O-])o5)c5ccccc5c43)[nH]c2c(OC)c1OC (centres undefined)	1.1	18	1.2	76	1.2	89	20	1.9	11 (≈ 6.99 µg/mL)			
COc1cc2cc(C(=O)C3CN(CCl)c4cc(NC(=O)OCc5ccc([N+](=O)[O-])s5)c5ccccc5c43)[nH]c2c(OC)c1OC (centres undefined)	3.1	0.0043	16	0.0106	7	0.018	0.0035	13.5	4 (≈ 2.6 µg/mL)			
COc1cc2cc(C(=O)C3CN(CCl)c4cc(NC(=O)OCc5ncn(C)c5[N+](=O)[O-])c5ccccc5c43)[nH]c2c(OC)c1OC (centres undefined)	1.4	63	6.5	61	5.6	0.024	44	3.4	5.5 (≈ 3.57 µg/mL)			
CCOC(=O)c1cc([N+](=O)[O-])c(COC(=O)Nc2cc3c(c4ccccc24)C(C(=O)c2cc4cc(OC)c(OC)c(OC)c4[nH]2)CN3CCl)n1C (centres undefined)	1.8			98	0.8	223	52	1.3	21 (≈ 15.1 µg/mL)			
COc1cc2cc(C(=O)C3CN(CCl)c4cc(NC(=O)OCc5ncc([N+](=O)[O-])n5C)c5ccccc5c43)[nH]c2c(OC)c1OC (centres undefined)	10	78	71	146	50	230	68	100	8 (≈ 5.19 µg/mL)	>1000		
COc1cc2cc(C(=O)C3CN(CCl)c4cc(NC(=O)OCc5c([N+](=O)[O-])ccn5C)c5ccccc5c43)[nH]c2c(OC)c1OC (centres undefined)	0.9	15	1.5	0.025	0.7	0.028	0.006	1.4	8.4 (≈ 5.44 µg/mL)			
COc1cc2cc(C(=O)C3CN(CCl)c4cc(NC(=O)OCc5c([N+](=O)[O-])ncn5C)c5ccccc5c43)[nH]c2c(OC)c1OC (centres undefined)	1.2	73	2.1	185	4.8	201	55	2.8	13 (≈ 8.44 µg/mL)			
COc1cc2cc(C(=O)N3CC(CCl)c4c3cc(N)c3ccccc43)[nH]c2c(OC)c1OC (centres undefined)	0.9	0.00037	2	0.0011	0.55	0.0016	0.00033	0.9	197 (≈ 91.8 µg/mL)			
NC(=O)c1cc(N2CC2)c([N+](=O)[O-])cc1[N+](=O)[O-] [TRETAZICAR]	2090		930		317			51	1600 (≈ 403 µg/mL)		71	174
